Reference: ChEMBL document CHEMBL1157582, “Synthesis and uptake of fluorescence-labeled Combi-molecules by P-glycoprotein-proficient and -deficient uterine sarcoma cells MES-SA and MES-SA/DX5” (J Med Chem, 2010)
The source made the active and inactive calls. No cut-off for these calls is given here.

Assays:
[1] = Cellular uptake in human MES-SA cells at 25 uM after 2 hrs by fluorescence microscopy; assay type: ADME, cell-based
Procedure, shortened: (§1)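 Cells plated at 70% confluence and left to adhere overnight. Treated with 0, 25 or 50 μM for 2 h, washed twice with PBS, then imaged live without fixation at 40× under fluorescence; blue aminoquinazoline and green dansylated species captured through separate filters.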

[2] = Antiproliferative activity against human MES-SA/Dx5 cells after 96 hrs by SRB assay; assay type: functional, cell-based; settings: MES-SA/Dx5, 96 h
Procedure, shortened: (§2)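 Cells plated at 5000/well, attached overnight, then exposed to a range of drug concentrations for 96 h. Fixed with trichloroacetic acid (1 h, 4 °C), stained with 0.4% sulforhodamine B (2 h, room temperature), dye dissolved in 10 mM Tris base pH 10.0, OD read at 492 nm. IC50 taken from sigmoidal dose-response fit. At least three independent experiments in triplicate. DMSO ≤0.1% (v/v).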

[3] = Cellular uptake in human MES-SA cells after 2 hrs by flow cytometry; assay type: ADME, cell-based
MES-SA [4] = test: Induction of DNA damage in human MES-SA cells assessed as increase in comet-tail length by alkaline comet assay; assay type: functional, cell-based
MES-SA/Dx5 = test: Induction of DNA damage in human MES-SA/Dx5 cells assessed as increase in comet-tail length by alkaline comet assay; assay type: functional, cell-based
[5] = Antiproliferative activity against human MES-SA cells after 96 hrs by SRB assay; assay type: functional, cell-based
MDA-MB-468 = test: Antiproliferative activity against human MDA-MB-468 cells after 96 hrs by SRB assay; assay type: functional, cell-based; settings: MDA-MB-468, 96 h; procedure, shortened: as §2
[6] = Stability in serum assessed as half life by UV spectrophotometry; assay type: ADME, cell-free
[7] = molecular target: Epidermal growth factor receptor (Homo sapiens, UniProt P00533); test: Inhibition of EGFR
Sequence of Epidermal growth factor receptor (P00533 whole entry): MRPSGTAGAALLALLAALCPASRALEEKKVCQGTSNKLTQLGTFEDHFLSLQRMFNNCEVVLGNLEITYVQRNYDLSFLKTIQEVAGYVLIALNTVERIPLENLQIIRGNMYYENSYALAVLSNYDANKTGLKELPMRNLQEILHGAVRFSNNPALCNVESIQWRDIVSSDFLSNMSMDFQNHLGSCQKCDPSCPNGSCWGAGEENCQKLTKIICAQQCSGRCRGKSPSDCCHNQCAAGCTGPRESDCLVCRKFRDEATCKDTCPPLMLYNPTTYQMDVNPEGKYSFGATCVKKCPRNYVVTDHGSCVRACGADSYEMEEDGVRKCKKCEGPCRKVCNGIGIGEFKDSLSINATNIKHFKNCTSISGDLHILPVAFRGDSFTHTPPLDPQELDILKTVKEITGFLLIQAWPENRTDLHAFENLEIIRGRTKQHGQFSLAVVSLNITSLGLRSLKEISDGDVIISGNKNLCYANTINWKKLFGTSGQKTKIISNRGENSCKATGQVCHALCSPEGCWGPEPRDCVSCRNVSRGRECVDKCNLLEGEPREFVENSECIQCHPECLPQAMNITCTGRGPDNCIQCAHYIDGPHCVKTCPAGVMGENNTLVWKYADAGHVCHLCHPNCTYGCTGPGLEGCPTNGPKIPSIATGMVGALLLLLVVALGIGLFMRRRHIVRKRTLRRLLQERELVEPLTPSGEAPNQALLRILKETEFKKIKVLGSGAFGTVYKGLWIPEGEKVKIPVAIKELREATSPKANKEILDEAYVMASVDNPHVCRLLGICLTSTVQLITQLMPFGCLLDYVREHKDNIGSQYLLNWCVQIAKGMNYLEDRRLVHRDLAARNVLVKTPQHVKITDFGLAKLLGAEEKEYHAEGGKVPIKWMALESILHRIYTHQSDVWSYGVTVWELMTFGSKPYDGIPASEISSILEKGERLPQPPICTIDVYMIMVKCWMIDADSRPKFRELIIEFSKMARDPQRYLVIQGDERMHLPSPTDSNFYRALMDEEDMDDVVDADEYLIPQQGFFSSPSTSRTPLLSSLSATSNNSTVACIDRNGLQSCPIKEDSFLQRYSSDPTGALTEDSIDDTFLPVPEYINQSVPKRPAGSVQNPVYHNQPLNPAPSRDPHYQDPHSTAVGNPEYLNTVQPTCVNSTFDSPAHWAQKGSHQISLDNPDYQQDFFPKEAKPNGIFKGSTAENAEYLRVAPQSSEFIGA

[8] = Cellular uptake in human MES-SA/Dx5 cells at 25 uM after 2 hrs by fluorescence microscopy; assay type: ADME, cell-based; settings: mes-sa/dx5, 2 h; procedure, shortened: as §1
[9] = Cellular uptake in human MES-SA/Dx5 cells after 2 hrs by flow cytometry; assay type: ADME, cell-based; settings: mes-sa/dx5, 2 h
MES-SA [10] = test: Selectivity ratio of IC50 for human MES-SA cells to IC50 for human MES-SA/Dx5 cells; assay type: functional

| SMILES | Drug uptake [1] | IC50 [2] | Drug uptake [3] | Activity (MES-SA [4]) | Activity (MES-SA/Dx5) | IC50 [5] | IC50 (MDA-MB-468) | half-life [6] | IC50 [7] | Drug uptake [8] | Drug uptake [9] | Ratio IC50 (MES-SA [10]) |
| --- | --- | --- | --- | --- | --- | --- | --- | --- | --- | --- | --- | --- |
| COc1cccc2c1C(=O)c1c(O)c3c(c(O)c1C2=O)C[C@@](O)(C(=O)CO)C[C@@H]3O[C@H]1C[C@H](N)[C@H](O)[C@H](C)O1 [DOXORUBICIN] | Active | 3.1 µM | Active | Active | Active | – | – | – | – | – | – | – |
| CN(CCN/N=N/c1ccc2ncnc(Nc3cccc(Cl)c3)c2c1)CCNS(=O)(=O)c1cccc2c(N(C)C)cccc12 | – | 9.34 µM | – | Active | Active | 8.57 µM | 5.2 µM | – | – | – | – | – |
| CN(C)CCN/N=N/c1ccc2ncnc(Nc3cccc(Cl)c3)c2c1 | – | – | – | – | – | – | – | 108 min | – | – | – | – |
| CN(CCN=NNc1ccc2ncnc(Nc3cccc(Cl)c3)c2c1)CCNS(=O)(=O)c1cccc2c(N(C)C)cccc12 | Active | – | Active | – | – | – | – | 21.7 min | 0.6 µM | Active | Active | – |
| CN(C)c1cccc2c(S(=O)(=O)NCCN=NNc3ccc4ncnc(Nc5cccc(Cl)c5)c4c3)cccc12 | Active | 16.6 µM | Active | – | – | 26.6 µM | 9.1 µM | 4.96 min | 1.4 µM | Active | Active | 1.6 |
